Experiments:
[1] = Individual predicted steady-state exposures; format: in vivo, human; details: for AUC / Cmax: human, plasma, oral
How it was run: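 Steady-state AUC24, Ctrough, Cmax and Cavg were derived from each individual's Bayesian post hoc estimates from the final three-compartment population PK model, with sequential zero-/first-order lagged absorption. Values are summarised per […] as mean (SD) and median (5th–95th percentile).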

OATP1B3 = details: cited from earlier work
[2] = cited from earlier work
OAT1 = details: cited from earlier work
[3] = oral administration of a 60-mg dose

- Cavg, Median (5th to 95th percentile) ([1]; PROGRESS CM, 30 mg BID): 135 (33.1–571) ng/mL
- Ctrough, Mean (SD) ([1]; PROGRESS CM, 30 mg BID): 56.1 (43) ng/mL
- Ctrough, Median (5th to 95th percentile) ([1]; PROGRESS CM, 30 mg BID): 42.4 (8.87–269) ng/mL
- Time above ½EC90 (4.2 ng/mL or 7 nM), Mean (SD) ([1]; PROGRESS CM, 30 mg BID): 24.0 (0.0) hr
- Time above ½EC90 (4.2 ng/mL or 7 nM), Median (5th to 95th percentile) ([1]; PROGRESS CM, 30 mg BID): 24.0 (24.0–24.0) hr
- Cavg, Mean (SD) ([1]; PROGRESS CM, 60 mg QD): 139 (85) ng/mL
- Cavg, Median (5th to 95th percentile) ([1]; PROGRESS CM, 60 mg QD): 120 (21.9–908) ng/mL
- Ctrough, Mean (SD) ([1]; PROGRESS CM, 60 mg QD): 18.8 (24) ng/mL
- Ctrough, Median (5th to 95th percentile) ([1]; PROGRESS CM, 60 mg QD): 14.4 (2.23–287) ng/mL
- Time above ½EC90 (4.2 ng/mL or 7 nM), Mean (SD) ([1]; PROGRESS CM, 60 mg QD): 23.9 (0.88) hr
- Time above ½EC90 (4.2 ng/mL or 7 nM), Median (5th to 95th percentile) ([1]; PROGRESS CM, 60 mg QD): 24.0 (15.5–24.0) hr
- AUC ([1]; 10 mg, AUC24, Mean (SD), ADVANCE EM, 10 mg QD): 0.525 µg·h/mL
- AUC ([1]; 10 mg, AUC24, Mean (SD), CGP-MD-01 EM, 10 mg QD): 0.461 µg·h/mL
- AUC ([1]; 10 mg, AUC24, Median (5th to 95th percentile), ADVANCE EM, 10 mg QD): 0.464 µg·h/mL
- AUC ([1]; 10 mg, AUC24, Median (5th to 95th percentile), CGP-MD-01 EM, 10 mg QD): 0.464 µg·h/mL
- Cmax ([1]; 10 mg, Mean (SD), ADVANCE EM, 10 mg QD): 0.0817 µg/mL
- Cmax ([1]; 10 mg, Mean (SD), CGP-MD-01 EM, 10 mg QD): 0.0745 µg/mL
- Cmax ([1]; 10 mg, Median (5th to 95th percentile), ADVANCE EM, 10 mg QD): 0.0733 µg/mL
- Cmax ([1]; 10 mg, Median (5th to 95th percentile), CGP-MD-01 EM, 10 mg QD): 0.0739 µg/mL
- AUC ([1]; 30 mg, AUC24, Mean (SD), ADVANCE EM, 30 mg QD): 1.83 µg·h/mL
- AUC ([1]; 30 mg, AUC24, Mean (SD), CGP-MD-01 EM, 30 mg BID): 3.9 µg·h/mL
- AUC ([1]; 30 mg, AUC24, Mean (SD), CGP-MD-01 EM, 30 mg QD): 1.71 µg·h/mL
- AUC ([1]; 30 mg, AUC24, Median (5th to 95th percentile), ADVANCE EM, 30 mg QD): 1.56 µg·h/mL
- AUC ([1]; 30 mg, AUC24, Median (5th to 95th percentile), CGP-MD-01 EM, 30 mg BID): 3.18 µg·h/mL
- AUC ([1]; 30 mg, AUC24, Median (5th to 95th percentile), CGP-MD-01 EM, 30 mg QD): 1.59 µg·h/mL
- AUC ([1]; 30 mg, AUC24, Median (5th to 95th percentile), PROGRESS CM, 30 mg BID): 3.23 µg·h/mL
- Cmax ([1]; 30 mg, Mean (SD), ADVANCE EM, 30 mg QD): 0.271 µg/mL
- Cmax ([1]; 30 mg, Mean (SD), CGP-MD-01 EM, 30 mg BID): 0.327 µg/mL
- Cmax ([1]; 30 mg, Mean (SD), CGP-MD-01 EM, 30 mg QD): 0.26 µg/mL
- Cmax ([1]; 30 mg, Median (5th to 95th percentile), ADVANCE EM, 30 mg QD): 0.244 µg/mL
- Cmax ([1]; 30 mg, Median (5th to 95th percentile), CGP-MD-01 EM, 30 mg BID): 0.284 µg/mL
- Cmax ([1]; 30 mg, Median (5th to 95th percentile), CGP-MD-01 EM, 30 mg QD): 0.247 µg/mL
- Cmax ([1]; 30 mg, Median (5th to 95th percentile), PROGRESS CM, 30 mg BID): 0.296 µg/mL
- AUC ([1]; 60 mg, AUC24, Mean (SD), ADVANCE EM, 60 mg QD): 3.74 µg·h/mL
- AUC ([1]; 60 mg, AUC24, Mean (SD), CGP-MD-01 EM, 60 mg BID): 7.94 µg·h/mL
- AUC ([1]; 60 mg, AUC24, Mean (SD), CGP-MD-01 EM, 60 mg QD): 3.64 µg·h/mL
- AUC ([1]; 60 mg, AUC24, Mean (SD), ELEVATE EM, 60 mg QD): 3.53 µg·h/mL
- AUC ([1]; 60 mg, AUC24, Median (5th to 95th percentile), ADVANCE EM, 60 mg QD): 3.22 µg·h/mL
- AUC ([1]; 60 mg, AUC24, Median (5th to 95th percentile), CGP-MD-01 EM, 60 mg BID): 6.9 µg·h/mL
- AUC ([1]; 60 mg, AUC24, Median (5th to 95th percentile), CGP-MD-01 EM, 60 mg QD): 3.45 µg·h/mL
- AUC ([1]; 60 mg, AUC24, Median (5th to 95th percentile), ELEVATE EM, 60 mg QD): 3.31 µg·h/mL
- AUC ([1]; 60 mg, AUC24, Median (5th to 95th percentile), PROGRESS CM, 60 mg QD): 2.9 µg·h/mL
- Cmax ([1]; 60 mg, Mean (SD), ADVANCE EM, 60 mg QD): 0.561 µg/mL
- Cmax ([1]; 60 mg, Mean (SD), CGP-MD-01 EM, 60 mg BID): 0.634 µg/mL
- Cmax ([1]; 60 mg, Mean (SD), CGP-MD-01 EM, 60 mg QD): 0.545 µg/mL
- Cmax ([1]; 60 mg, Median (5th to 95th percentile), ADVANCE EM, 60 mg QD): 0.504 µg/mL
- Cmax ([1]; 60 mg, Median (5th to 95th percentile), PROGRESS CM, 60 mg QD): 0.504 µg/mL
SMILES: C[C@@H]1[C@H](c2c(F)ccc(F)c2F)C[C@H](NC(=O)c2cnc3c(c2)C[C@@]2(C3)C(=O)Nc3ncccc32)C(=O)N1CC(F)(F)F [atogepant, Atogepant]
- Transporter substrate status (OATP1B3): substrate
- Area under the concentration–time curve (AUC) ([2]; 60-mg dose): ~ 3470 ng h/mL
- Dose proportionality of PK [2]: dose-proportional up to a 300-mg single dose and multiple doses of 170 mg/day
- Food effect [2]: no clinically significant food effect
- Half-life (t1/2) [2]: ~ 11 h
- Accumulation ([2]; multiple doses): no accumulation
- Maximum plasma concentration (Cmax) [2, 3]: ~ 740 ng/mL
- Time to achieve a pharmacologically effective concentration [2, 3]: ≤ 30 min
- Transporter substrate status (OAT1): substrate
